In publication PMC5928661 (Molecular Medicine Reports, 2018):

Experiments:
[1] = tested on: ETV-resistant HBV (HepG2.A64 cells); assay: Cell-based antiviral assay, supernatant HBV DNA by qPCR; parameters: species or system hepatitis B virus; details: for EC50: Hepatitis B virus, HepG2.A64, 96 h, read-out: EC50 against HBV
MRP4 (HepG2.A64 cells) = biological target: T1, MRP4 (HepG2.A64 cells) (Homo sapiens, UniProt O15439); format: in vitro ADME; details: HepG2.A64, drug 4 days, 5 µM MK571 4 h, LCMS
T1 sequence (O15439 1-1325): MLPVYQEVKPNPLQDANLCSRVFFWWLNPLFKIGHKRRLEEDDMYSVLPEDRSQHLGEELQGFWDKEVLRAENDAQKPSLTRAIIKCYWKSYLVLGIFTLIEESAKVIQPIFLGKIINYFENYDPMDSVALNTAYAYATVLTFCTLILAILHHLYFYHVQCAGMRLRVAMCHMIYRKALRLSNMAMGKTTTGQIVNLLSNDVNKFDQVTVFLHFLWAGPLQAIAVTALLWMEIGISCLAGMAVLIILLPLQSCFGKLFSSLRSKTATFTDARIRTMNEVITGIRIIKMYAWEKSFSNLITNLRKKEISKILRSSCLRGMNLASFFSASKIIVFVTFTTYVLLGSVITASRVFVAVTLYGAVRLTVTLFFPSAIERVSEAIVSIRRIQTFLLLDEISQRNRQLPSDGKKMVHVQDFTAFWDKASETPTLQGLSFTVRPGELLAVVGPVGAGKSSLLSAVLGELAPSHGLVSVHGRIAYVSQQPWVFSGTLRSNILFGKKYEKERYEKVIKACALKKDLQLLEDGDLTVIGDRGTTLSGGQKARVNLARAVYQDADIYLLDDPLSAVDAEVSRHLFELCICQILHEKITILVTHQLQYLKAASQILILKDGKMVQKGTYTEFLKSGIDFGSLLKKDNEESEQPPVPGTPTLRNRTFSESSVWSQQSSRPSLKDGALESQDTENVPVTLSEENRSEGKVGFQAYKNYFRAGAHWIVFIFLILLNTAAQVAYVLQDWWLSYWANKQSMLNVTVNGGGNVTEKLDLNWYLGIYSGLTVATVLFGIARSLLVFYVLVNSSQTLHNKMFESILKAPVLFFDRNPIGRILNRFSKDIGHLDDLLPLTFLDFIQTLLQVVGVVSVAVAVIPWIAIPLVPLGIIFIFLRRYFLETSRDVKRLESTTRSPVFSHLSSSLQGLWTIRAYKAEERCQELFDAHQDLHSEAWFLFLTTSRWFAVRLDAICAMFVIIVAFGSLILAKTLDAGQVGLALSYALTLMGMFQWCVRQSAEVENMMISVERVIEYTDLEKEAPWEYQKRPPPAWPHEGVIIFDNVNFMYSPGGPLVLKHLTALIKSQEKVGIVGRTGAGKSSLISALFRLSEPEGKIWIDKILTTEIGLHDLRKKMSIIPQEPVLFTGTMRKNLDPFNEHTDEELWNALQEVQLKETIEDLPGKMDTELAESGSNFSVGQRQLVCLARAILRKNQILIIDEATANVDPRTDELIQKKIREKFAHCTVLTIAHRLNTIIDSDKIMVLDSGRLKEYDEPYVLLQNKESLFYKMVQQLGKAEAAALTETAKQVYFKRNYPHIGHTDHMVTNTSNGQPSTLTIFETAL

MRP4 (HepG2.4D14 cells) = biological target: T2, MRP4 (HepG2.4D14 cells) (Homo sapiens, UniProt O15439); format: in vitro ADME; details: HepG2.4D14, drug 4 days, 5 µM MK571 48 h, LCMS
T2 sequence (O15439 1-1325): T1 sequence (O15439 1-1325)

HepG2.A64 cells = assay: Cell proliferation; format: cell-based, human; details: HepG2.A64, CCK-8, 96 h
In short: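 HepG2-derived cells carrying ETV-resistant HBV, kept in DMEM with 10% FBS, penicillin-streptomycin and 300 µg/ml geneticin at 37°C, 5% CO2. Seeded at 3×10^3 cells/well; after 24 h, drug dilution series in conditioned medium were added and renewed every other day for 4 days. CCK-8 was added, then 1~4 h incubation and absorbance at 450 nm. Five replicates, three independent experiments; IC50 calculated.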

[2] = tested on: wild-type HBV (HepG2.4D14 cells); assay: Cell-based antiviral assay, supernatant HBV DNA by qPCR; details: Hepatitis B virus, 96 h, read-out: EC50 against HBV

| Compound | EC50 [1] [µM] | Extracellular concentration in presence of MK571 vs control (absence of MK571) (MRP4 (HepG2.A64 cells)) | Extracellular concentration in presence of MK571 vs control (absence of MK571) (MRP4 (HepG2.4D14 cells)) | Doses at which apparent cytotoxicity was observed (HepG2.A64 cells) | EC50 [2] [µM] | Fold resistance (mutant EC50 to wild-type EC50) ([1]; HepG2.A64 vs HepG2.4D14) [fold] | Intracellular accumulation in presence of MK571 vs control (absence of MK571) (MRP4 (HepG2.A64 cells)) | Intracellular accumulation in presence of MK571 vs control (absence of MK571) (MRP4 (HepG2.4D14 cells)) |
| --- | --- | --- | --- | --- | --- | --- | --- | --- |
| C=C1[C@H](CO)[C@@H](O)C[C@@H]1n1cnc2c(=O)[nH]c(N)nc21 [ETV, entecavir] | 6.28 ± 0.07 | slightly reduced | slightly reduced | above 10 µM | 0.13 ± 0.02 | – | – | – |
| C[C@H](Cn1cnc2c(N)ncnc21)OCP(=O)(O)O [TFV, tenofovir] | 11.43 ± 0.09 | slightly reduced | slightly reduced | above 10 µM | 3.24 ± 0.01 | 3.5 | markedly increased | markedly increased |
| CN(C)C(=O)CCSC(SCCC(=O)O)c1cccc(/C=C/c2ccc3ccc(Cl)cc3n2)c1 (stereo not shown) [MK571, 3-([(3-(2-[7-chloro-2-quinolinyl]ethyl)phenyl]-[(3-dimethylamino-3-oxoporphyl)-thio)-methyl]-thio) propanoic acid] | – | – | – | above 10 µM | – | – | – | – |
| Nc1ccn([C@@H]2CS[C@H](CO)O2)c(=O)n1 [LAM, lamivudine] | 5.94 ± 0.2 | slightly reduced | slightly reduced | above 10 µM | 4.14 ± 0.03 | – | – | – |
